Reference: ChEMBL document CHEMBL4017520, “Discovery, Structure-Activity Relationship, and Antiparkinsonian Effect of a Potent and Brain-Penetrant Chemical Series of Positive Allosteric Modulators of Metabotropic Glutamate Receptor 4” (J Med Chem, 2017)
pEC50: −log10 of the molar value. The source made the active and inactive calls. No cut-off for these calls is given here.

Columns and labels:
[1] = target: T1, Metabotropic glutamate receptor 4 (Homo sapiens, UniProt Q14833); experiment: Positive allosteric modulation of recombinant human mGlu4 receptor expressed in HEK293 cells co-expressing Gi/Gq assessed as increase in glutamate-induced calcium flux preincubated for 10 mins followed by glutamate addition measured for 3 mins by Fluo4-AM dye based fluorescence assay; format: functional, cell-based; settings: read-out: EC50
T1 sequence (Q14833 whole entry): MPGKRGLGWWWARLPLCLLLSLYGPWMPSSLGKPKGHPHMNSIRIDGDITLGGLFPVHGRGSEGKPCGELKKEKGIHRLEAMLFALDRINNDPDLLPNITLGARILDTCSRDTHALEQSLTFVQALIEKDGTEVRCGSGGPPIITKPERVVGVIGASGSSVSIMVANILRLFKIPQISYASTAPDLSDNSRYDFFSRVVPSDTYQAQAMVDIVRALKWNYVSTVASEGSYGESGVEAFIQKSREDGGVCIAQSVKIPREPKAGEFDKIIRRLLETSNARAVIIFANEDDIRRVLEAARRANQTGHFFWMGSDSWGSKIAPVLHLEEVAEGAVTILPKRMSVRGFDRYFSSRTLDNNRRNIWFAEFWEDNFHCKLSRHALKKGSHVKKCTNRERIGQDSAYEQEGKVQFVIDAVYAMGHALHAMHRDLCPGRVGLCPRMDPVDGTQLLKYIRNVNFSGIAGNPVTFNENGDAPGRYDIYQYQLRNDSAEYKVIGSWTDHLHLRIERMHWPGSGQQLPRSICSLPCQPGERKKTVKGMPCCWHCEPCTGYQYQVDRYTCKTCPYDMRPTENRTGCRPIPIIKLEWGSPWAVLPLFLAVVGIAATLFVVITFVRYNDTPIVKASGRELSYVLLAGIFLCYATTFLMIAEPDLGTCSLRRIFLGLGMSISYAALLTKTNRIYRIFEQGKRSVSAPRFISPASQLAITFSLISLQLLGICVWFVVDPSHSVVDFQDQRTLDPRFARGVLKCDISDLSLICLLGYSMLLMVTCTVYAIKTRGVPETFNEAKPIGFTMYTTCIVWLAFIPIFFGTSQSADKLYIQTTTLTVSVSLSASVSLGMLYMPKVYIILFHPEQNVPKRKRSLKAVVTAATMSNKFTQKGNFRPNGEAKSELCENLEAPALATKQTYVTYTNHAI

[2] = target: T1, Metabotropic glutamate receptor 4; experiment: Positive allosteric modulation of recombinant human mGlu4 receptor expressed in HEK293 cells co-expressing chimeric G protein assessed as increase in EC20 glutamate-induced […]; format: functional, cell-based
[3] = target: Metabotropic glutamate receptor 4 (Rattus norvegicus, UniProt P31423); experiment: Positive allosteric modulation of rat mGlu4 receptor expressed in HEK293 cells co-expressing Gi/Gq assessed as increase in glutamate-induced calcium flux preincubated for 10 mins followed by glutamate addition measured for 3 mins by Fluo4-AM dye based fluorescence assay; format: functional, cell-based
Chain of Metabotropic glutamate receptor 4 (Rattus norvegicus, UniProt P31423) (P31423 whole entry): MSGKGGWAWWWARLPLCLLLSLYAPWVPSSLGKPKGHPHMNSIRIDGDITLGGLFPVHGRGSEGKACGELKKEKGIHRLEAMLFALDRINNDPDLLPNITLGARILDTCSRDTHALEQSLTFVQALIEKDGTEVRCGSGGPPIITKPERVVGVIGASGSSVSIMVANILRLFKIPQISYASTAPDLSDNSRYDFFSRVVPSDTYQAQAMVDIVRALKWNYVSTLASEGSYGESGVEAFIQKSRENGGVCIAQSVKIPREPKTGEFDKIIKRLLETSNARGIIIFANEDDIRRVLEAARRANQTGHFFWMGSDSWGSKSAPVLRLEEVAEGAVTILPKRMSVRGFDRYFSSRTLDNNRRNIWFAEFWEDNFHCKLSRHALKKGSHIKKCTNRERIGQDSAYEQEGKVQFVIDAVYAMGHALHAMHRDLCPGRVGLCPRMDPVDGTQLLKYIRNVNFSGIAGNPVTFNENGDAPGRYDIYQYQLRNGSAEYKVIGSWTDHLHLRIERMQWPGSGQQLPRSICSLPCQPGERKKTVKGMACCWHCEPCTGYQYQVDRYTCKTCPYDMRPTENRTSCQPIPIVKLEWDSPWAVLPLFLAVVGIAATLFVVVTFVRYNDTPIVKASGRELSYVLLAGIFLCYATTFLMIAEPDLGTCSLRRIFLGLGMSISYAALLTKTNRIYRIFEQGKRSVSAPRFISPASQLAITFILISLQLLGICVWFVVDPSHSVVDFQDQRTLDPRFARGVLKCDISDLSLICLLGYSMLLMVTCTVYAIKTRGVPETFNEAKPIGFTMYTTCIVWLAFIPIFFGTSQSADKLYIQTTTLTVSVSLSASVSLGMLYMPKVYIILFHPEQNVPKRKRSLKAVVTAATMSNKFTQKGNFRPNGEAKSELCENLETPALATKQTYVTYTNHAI

Homo sapiens [4] = species: Homo sapiens; experiment: Selectivity ratio of compound effect for positive allosteric modulation of recombinant human mGlu4 receptor to compound effect for activity at human mGlu6 receptor
Rattus norvegicus [5] = species: Rattus norvegicus; experiment: Activity at AMPA glutamate receptor in rat cerebral cortex at 10 uM
Procedure, shortened: (§1)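 Inhibition of orthosteric ligand binding to NMDA, AMPA and kainate receptors on rat cerebral cortex membranes, tested up to 10 μM.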

Rattus norvegicus [6] = species: Rattus norvegicus; experiment: Activity at NMDA glutamate receptor in rat cerebral cortex at 10 uM; procedure, shortened: as §1
Rattus norvegicus [7] = species: Rattus norvegicus; experiment: Activity at kainate glutamate receptor in rat cerebral cortex at 10 uM; procedure, shortened: as §1
[8] = Activity at COMT (unknown origin) up to 10 uM; format: ADME; settings: human
[9] = target: Amine oxidase [flavin-containing] A (Homo sapiens, UniProt P21397); experiment: Activity at MAO-A (unknown origin) up to 10 uM; format: ADME
Chain of Amine oxidase [flavin-containing] A (P21397 whole entry): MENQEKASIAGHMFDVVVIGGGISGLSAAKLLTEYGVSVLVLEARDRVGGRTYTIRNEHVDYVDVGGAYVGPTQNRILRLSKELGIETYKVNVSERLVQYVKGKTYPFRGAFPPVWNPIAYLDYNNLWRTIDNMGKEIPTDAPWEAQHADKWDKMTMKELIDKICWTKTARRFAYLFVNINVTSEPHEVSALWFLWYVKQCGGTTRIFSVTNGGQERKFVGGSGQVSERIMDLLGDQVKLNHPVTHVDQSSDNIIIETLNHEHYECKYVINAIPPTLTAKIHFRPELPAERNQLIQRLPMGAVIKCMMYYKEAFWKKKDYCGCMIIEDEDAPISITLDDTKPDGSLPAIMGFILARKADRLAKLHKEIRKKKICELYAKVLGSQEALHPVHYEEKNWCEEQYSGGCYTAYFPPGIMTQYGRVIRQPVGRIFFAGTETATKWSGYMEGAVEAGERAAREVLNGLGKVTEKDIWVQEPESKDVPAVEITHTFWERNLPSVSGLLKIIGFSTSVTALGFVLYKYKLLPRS

[10] = target: Amine oxidase [flavin-containing] B (Homo sapiens, UniProt P27338); experiment: Activity at MAO-B (unknown origin) up to 10 uM; format: ADME
Chain of Amine oxidase [flavin-containing] B (P27338 whole entry): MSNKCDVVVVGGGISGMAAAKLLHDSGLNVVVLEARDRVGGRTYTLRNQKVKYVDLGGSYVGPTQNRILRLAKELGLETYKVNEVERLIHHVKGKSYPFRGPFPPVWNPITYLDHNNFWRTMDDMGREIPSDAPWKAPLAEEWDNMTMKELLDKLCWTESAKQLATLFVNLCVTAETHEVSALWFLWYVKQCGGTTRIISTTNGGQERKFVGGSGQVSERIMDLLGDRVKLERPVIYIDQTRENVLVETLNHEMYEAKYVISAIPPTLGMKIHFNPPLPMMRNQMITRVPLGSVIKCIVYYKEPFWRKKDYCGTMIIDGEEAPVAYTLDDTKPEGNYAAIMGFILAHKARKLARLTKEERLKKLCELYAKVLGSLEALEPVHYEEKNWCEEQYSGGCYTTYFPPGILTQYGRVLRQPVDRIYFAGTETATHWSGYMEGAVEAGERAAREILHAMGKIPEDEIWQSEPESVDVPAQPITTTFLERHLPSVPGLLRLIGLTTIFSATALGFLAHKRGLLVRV

[11] = Cmax in Sprague-Dawley rat at 1 mg/kg, iv administered as single dose by LC-MS/MS analysis; format: ADME, organism-based; design: dose 1 mg/kg, route intravenous; settings: in vivo
[12] = Half life in Sprague-Dawley rat at 1 mg/kg, iv administered as single dose by LC-MS/MS analysis; format: ADME, organism-based; settings: in vivo
Procedure, shortened: (§2)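 Single iv dose, 1 mg/kg in rat or 2 mg/kg in mouse; plasma PK parameters derived; brain/plasma ratio taken at 1 h postdose (rat) or 30 min postdose (mouse). Mean of 3 rats; 2 mice for mouse Cmax and brain/plasma.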

[13] = AUC (0 to infinity) in Sprague-Dawley rat at 1 mg/kg, iv administered as single dose by LC-MS/MS analysis; format: ADME, organism-based; design: dose 1 mg/kg, route intravenous, time infinity; settings: in vivo
[14] = Plasma clearance in Sprague-Dawley rat at 1 mg/kg, iv administered as single dose by LC-MS/MS analysis; format: ADME, organism-based; procedure, shortened: as §2
[15] = Volume of distribution in Sprague-Dawley rat at 1 mg/kg, iv administered as single dose by LC-MS/MS analysis; format: ADME, organism-based; settings: in vivo
Procedure, shortened: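 Single intravenous dose: rats 1 mg/kg, mice 2 mg/kg. Plasma concentration–time data yielded Cmax, t1/2, AUC0−∞, plasma clearance and volume of distribution. Values are mean ±SEM of 3 animals.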

[16] = Ratio of drug level in Sprague-Dawley rat brain to plasma at 1 mg/kg, iv after 1 hr post dose administered as single dose by LC-MS/MS analysis; format: ADME, organism-based; settings: read-out: BPR; procedure, shortened: as §2
[17] = Cmax in Sprague-Dawley rat plasma at 10 mg/kg, po administered as single dose by LC-MS/MS analysis; format: ADME, organism-based; design: dose 10 mg/kg, route oral
Procedure, shortened: (§3)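 Rats given a single oral dose of 10 mg/kg. The first plasma sample was taken at 15 min, and sampling continued to 24 h postdose. Brain was sampled at 30 min. Values are the mean (±SEM) of 3 rats.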

[18] = Tmax in Sprague-Dawley rat plasma at 10 mg/kg, po administered as single dose by LC-MS/MS analysis; format: ADME, organism-based
Procedure, shortened: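 Single-dose plasma PK after ip (10 or 30 mg/kg) or oral (10 mg/kg) dosing in rats, and oral 10 mg/kg dosing in mice. […] Values are mean ±SEM of 3 rats or 2 mice.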

[19] = AUC (0 to infinity) in Sprague-Dawley rat plasma at 10 mg/kg, po administered as single dose by LC-MS/MS analysis; format: ADME, organism-based; design: dose 10 mg/kg, time infinity, route oral; procedure, shortened: as §3
[20] = Drug uptake in Sprague-Dawley rat brain at 10 mg/kg, po after 30 mins post dose administered as single dose by LC-MS/MS analysis; format: ADME, organism-based; settings: read-out: Drug uptake; procedure, shortened: as §3
Brain = experiment: AUC (0 to infinity) in Sprague-Dawley rat brain at 10 mg/kg, po administered as single dose by LC-MS/MS analysis; format: ADME, organism-based; design: dose 10 mg/kg, time infinity, route oral; settings: in vivo
Procedure, shortened: (§4)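 Rats given a single oral dose of 10 mg/kg. Brain concentrations were measured at 30, 60 and 90 min postdose, and brain AUC0–inf was determined. Values are the mean of three rats. Lower limit of quantification was 1 ng/mL.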

Homo sapiens [21] = species: Homo sapiens; experiment: Selectivity ratio of compound effect for positive allosteric modulation of recombinant human mGlu4 receptor to compound effect for agonist activity at human mGlu8 receptor
Homo sapiens [22] = species: Homo sapiens; experiment: Selectivity ratio of compound effect for positive allosteric modulation of recombinant human mGlu4 receptor to compound effect for agonist activity at human mGlu7 receptor
[23] = target: T1, Metabotropic glutamate receptor 4; experiment: Positive allosteric modulation of recombinant human mGlu4 receptor expressed in HEK293 cells co-expressing chimeric G protein assessed as increase in glutamate-induced calcium flux after 10 mins by Fluo4-AM dye based fluorescence assay; format: functional, cell-based
[24] = target: T1, Metabotropic glutamate receptor 4; experiment: Positive allosteric modulation of recombinant human mGlu4 receptor expressed in HEK293 cells co-expressing chimeric Gi/Gq assessed as increase in EC20 glutamate-induced calcium flux at 15 uM preincubated for 10 mins followed by glutamate addition measured for 3 mins by Fluo4-AM dye based fluorescence assay relative to control; format: functional, cell-based
[25] = Drug uptake in Sprague-Dawley rat brain at 10 mg/kg, po after 90 mins post dose administered as single dose by LC-MS/MS analysis; format: ADME, organism-based; settings: read-out: Drug uptake; procedure, shortened: as §4
[26] = Drug uptake in Sprague-Dawley rat brain at 10 mg/kg, po after 60 mins post dose administered as single dose by LC-MS/MS analysis; format: ADME, organism-based; settings: read-out: Drug uptake; procedure, shortened: as §4
[27] = Ratio of AUC (0 to infinity) in Sprague-Dawley rat brain to plasma at 10 mg/kg, po administered as single dose by LC-MS/MS analysis; format: ADME, organism-based; settings: read-out: Ratio AUC
[28] = Ratio of drug level in Sprague-Dawley rat brain to plasma at 25 mg/kg, po administered as single dose by LC-MS/MS analysis; format: ADME, organism-based; settings: read-out: BPR
Procedure, shortened: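 Sprague−Dawley rats dosed orally at 25 mg/kg in water; plasma and brain concentrations followed over time to derive brain/plasma ratio.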

[29] = target: T1, Metabotropic glutamate receptor 4; experiment: Positive allosteric modulation of recombinant human mGlu4 receptor expressed in HEK293 cells co-expressing chimeric Gi/Gq protein assessed as fold shift of glutamate potency at 3 uM after 10 mins by Fluo4-AM dye based fluorescence assay relative to control
Rattus norvegicus [30] = species: Rattus norvegicus; experiment: Protection against 6-OHDA induced parkinsonian motor deficit in Sprague-Dawley rat after 28 days post surgery; format: functional
Rattus norvegicus [31] = experiment: Toxicity in 6-OHDA induced parkinsonian motor deficit Sprague-Dawley rat model assessed as induction of dyskinesia at 20 mg/kg, ip; format: organism-based; settings: in vivo
Rattus norvegicus [32] = experiment: Toxicity in 6-OHDA induced parkinsonian motor deficit Sprague-Dawley rat model assessed as induction of overacting rearing behavior at 20 mg/kg, ip; format: organism-based; settings: in vivo

Compound `O/N=c1\cc(-c2cc3sccc3cn2)oc2ccc(CCCN3CCOCC3)cc12` [FOLIGLURAX] has a pEC50 [1] of 7.10, an Emax [2] of 70% and a pEC50 [3] of 7.33. The Selectivity ratio (Homo sapiens [4]) was 15, the Activity (Rattus norvegicus [5]) was “inactive” and the Activity (Rattus norvegicus [6]) was “inactive”. The Activity (Rattus norvegicus [7]) was “inactive”, the Activity [8] was “Not Active” and the Activity [9] was “Not Active”. The Activity [10] was “Not Active”, the Cmax [11] was 325 ng/mL and the half-life [12] was 0.9 h. The AUC(0-inf) [13] was 163 ng·h/mL, the clearance [14] was 104 mL/min/kg and the Vd [15] was 8.02 L/kg. For the same compound, the Kp at 1 h [16] was 8.4, the Cmax [17] was 94 ng/mL and the Tmax [18] was 1.17 h. It also gave an AUC(0-inf) [19] of 432 ng·h/mL, a concentration at 0.5 h [20] of 458 ng/g and an AUC (Brain) of 2713 ng·h/g. The Selectivity ratio (Homo sapiens [21]) was 50, the Selectivity ratio (Homo sapiens [22]) was 110 and the pEC50 [23] was 7.10. The Emax [24] was 32%, the concentration at 1.5 h [25] was 818 ng/g and the concentration at 1 h [26] was 785 ng/g. The Kp [27] was 6.6, the Kp [28] was at most 13.5 and the fold change (FC) [29] was 10.

In the case of `N[C@@H](Cc1ccc(O)c(O)c1)C(=O)O` [LEVODOPA], the Activity (Rattus norvegicus [30]) was “Dose-dependent effect”, the Activity (Rattus norvegicus [31]) was “Non-Toxic” and the Activity (Rattus norvegicus [32]) was “Toxic”.
